Series [1] has as its target T1, Sodium channel protein type 5 subunit alpha (Homo sapiens, UniProt Q14524). Briefly: Inhibition of human Nav1.5 expressed in CHO cells under tonic pulse 1 by automated patch clamp electrophysiology analysis. In kind it is cell-based. (Patch clamp records ionic current or voltage across a cell membrane.)
The target of series [2] is T1, Sodium channel protein type 5 subunit alpha. Briefly: Inhibition of human Nav1.5 expressed in CHO cells by automated patch clamp electrophysiology analysis.
For series [3] the target is unchanged. The series can be described thus: Inhibition of human Nav1.5 expressed in Xenopus laevis oocytes at closed state at 1 uM by two electrode voltage-clamp assay. The conditions noted are these: oocyte. In kind it is cell-based. In short, it runs like this:
(§1)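 TEVC on Nav channels expressed in Xenopus laevis oocytes. Each oocyte was injected with 50 nL cRNA at 1 ng/nL and recorded 1–4 days later at 18–22 °C. Bath (mM): NaCl 96, KCl 2, CaCl2 1.8, MgCl2 2, HEPES 5, pH 7.4. Electrodes held 3 M KCl at 0.8–1.5 MΩ. Compound tested at 1 μM. Mean ± SD, n ≥ 5.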

The target is the same in series [4]. The series can be described thus: Inhibition of human Nav1.5 expressed in CHO cells under inactivated state by automated patch clamp electrophysiology analysis. In kind it is cell-based.
The target of series [5] is T2, Sodium channel protein type 9 subunit alpha (Homo sapiens, UniProt Q15858). The series can be described thus: Inhibition of human Nav1.7 expressed in CHO cells under inactivated state by automated patch clamp electrophysiology analysis. The format is cell-based.
Target sequence in this assay (Q15858 whole entry): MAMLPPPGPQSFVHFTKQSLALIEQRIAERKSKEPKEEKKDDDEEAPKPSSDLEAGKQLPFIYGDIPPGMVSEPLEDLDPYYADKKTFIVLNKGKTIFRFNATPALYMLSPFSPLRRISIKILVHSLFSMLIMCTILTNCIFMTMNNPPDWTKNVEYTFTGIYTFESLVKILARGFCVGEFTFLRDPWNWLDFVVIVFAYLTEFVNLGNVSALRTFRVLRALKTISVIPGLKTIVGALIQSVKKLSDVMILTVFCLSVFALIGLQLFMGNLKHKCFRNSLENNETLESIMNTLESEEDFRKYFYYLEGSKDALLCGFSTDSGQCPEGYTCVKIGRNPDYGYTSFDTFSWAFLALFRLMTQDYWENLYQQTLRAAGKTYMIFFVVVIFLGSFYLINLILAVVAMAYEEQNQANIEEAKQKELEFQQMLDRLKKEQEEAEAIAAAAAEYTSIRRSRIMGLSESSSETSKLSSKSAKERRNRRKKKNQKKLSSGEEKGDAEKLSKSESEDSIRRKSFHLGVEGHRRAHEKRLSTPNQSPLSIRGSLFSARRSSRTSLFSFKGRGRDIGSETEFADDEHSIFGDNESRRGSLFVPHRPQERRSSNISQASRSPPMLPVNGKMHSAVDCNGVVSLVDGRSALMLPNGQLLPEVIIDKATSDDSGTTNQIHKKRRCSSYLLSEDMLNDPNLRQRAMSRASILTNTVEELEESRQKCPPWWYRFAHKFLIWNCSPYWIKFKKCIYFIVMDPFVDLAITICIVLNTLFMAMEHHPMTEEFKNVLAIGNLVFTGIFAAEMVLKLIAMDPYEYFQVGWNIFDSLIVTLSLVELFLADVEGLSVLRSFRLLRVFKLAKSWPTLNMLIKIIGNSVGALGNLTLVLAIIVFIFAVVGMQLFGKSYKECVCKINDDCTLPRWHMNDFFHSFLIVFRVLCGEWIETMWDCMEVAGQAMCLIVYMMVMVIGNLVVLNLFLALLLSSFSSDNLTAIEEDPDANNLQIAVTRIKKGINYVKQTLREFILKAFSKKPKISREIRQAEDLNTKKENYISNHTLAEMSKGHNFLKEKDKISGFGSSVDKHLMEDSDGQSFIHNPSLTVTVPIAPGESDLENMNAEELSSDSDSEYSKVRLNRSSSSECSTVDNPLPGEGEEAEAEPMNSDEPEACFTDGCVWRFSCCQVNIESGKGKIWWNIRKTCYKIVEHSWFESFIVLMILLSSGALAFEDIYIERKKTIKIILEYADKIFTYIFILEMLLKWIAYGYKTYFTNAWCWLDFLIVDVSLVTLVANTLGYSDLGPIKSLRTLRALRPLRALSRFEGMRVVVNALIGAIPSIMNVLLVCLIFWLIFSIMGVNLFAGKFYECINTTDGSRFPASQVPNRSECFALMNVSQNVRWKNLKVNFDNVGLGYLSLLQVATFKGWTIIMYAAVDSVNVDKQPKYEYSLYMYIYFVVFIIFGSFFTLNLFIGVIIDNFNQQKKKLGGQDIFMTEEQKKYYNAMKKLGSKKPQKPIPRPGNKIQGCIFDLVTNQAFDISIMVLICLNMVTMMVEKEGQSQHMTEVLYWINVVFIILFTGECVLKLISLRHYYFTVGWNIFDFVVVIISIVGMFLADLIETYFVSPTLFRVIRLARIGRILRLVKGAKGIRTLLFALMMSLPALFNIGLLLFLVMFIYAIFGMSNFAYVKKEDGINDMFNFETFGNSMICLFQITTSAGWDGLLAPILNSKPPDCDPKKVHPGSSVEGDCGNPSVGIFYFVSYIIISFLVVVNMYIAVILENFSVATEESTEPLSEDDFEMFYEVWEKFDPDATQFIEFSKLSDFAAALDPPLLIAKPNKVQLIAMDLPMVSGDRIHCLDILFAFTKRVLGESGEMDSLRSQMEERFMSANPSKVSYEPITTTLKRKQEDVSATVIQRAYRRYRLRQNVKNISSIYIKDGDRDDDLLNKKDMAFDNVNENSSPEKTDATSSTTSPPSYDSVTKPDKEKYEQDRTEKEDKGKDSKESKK
The target of series [6] is T1, Sodium channel protein type 5 subunit alpha. Briefly: Inhibition of human Nav1.5 expressed in CHO cells under resting state by automated patch clamp electrophysiology analysis. The format is cell-based.
The target of series [7] is T2, Sodium channel protein type 9 subunit alpha. The series can be described thus: Inhibition of human Nav1.7 expressed in CHO cells under resting state by automated patch clamp electrophysiology analysis. The format is cell-based.
Target sequence in this assay (Q15858 whole entry): as above
Series [8] concerns the target T3, Sodium channel protein type 3 subunit alpha (Homo sapiens, UniProt Q9NY46). The series can be described thus: Inhibition of human Nav1.3 expressed in CHO cells under inactivated state by automated patch clamp electrophysiology analysis. In kind it is cell-based.
Series [9] concerns the target T3, Sodium channel protein type 3 subunit alpha. Briefly: Inhibition of human Nav1.3 expressed in CHO cells under resting state by automated patch clamp electrophysiology analysis. The format is cell-based.
Series [10] has as its target Sodium channel protein type 10 subunit alpha (Homo sapiens) (UniProt Q9Y5Y9). Briefly: Inhibition of human Nav1.8 expressed in Xenopus laevis oocytes at closed state at 1 uM by two electrode voltage-clamp assay. The format is cell-based. The conditions noted are these: Oocyte. The gist of the method:
as §1

Series [11] addresses Sodium channel protein type 4 subunit alpha (Rattus norvegicus) (UniProt P15390). The series can be described thus: Inhibition of rat Nav1.4 expressed in Xenopus laevis oocytes at closed state at 1 uM by two electrode voltage-clamp assay. In kind it is cell-based. The conditions noted are these: Oocyte. In short, it runs like this: as §1
The target in series [12] is Sodium channel protein type 2 subunit alpha (Rattus norvegicus) (UniProt P04775). The series can be described thus: Inhibition of rat Nav1.2 expressed in Xenopus laevis oocytes at closed state at 1 uM by two electrode voltage-clamp assay. The format is cell-based. The conditions noted are these: Oocyte. In short, it runs like this:
as §1

The target in series [13] is T2, Sodium channel protein type 9 subunit alpha. Briefly: Inhibition of human Nav1.7 expressed in Xenopus laevis oocytes at closed state at 1 uM by two electrode voltage-clamp assay. In kind it is cell-based. To be noted: Oocyte. In short, it runs like this: as §1
Target sequence in this assay (Q15858 whole entry, looked up): as the sequence (Q15858 whole entry) above
The target of series [14] is Sodium channel protein type 8 subunit alpha (Mus musculus) (UniProt Q9WTU3). The series can be described thus: Inhibition of mouse Nav1.6 expressed in Xenopus laevis oocytes at closed state at 1 uM by two electrode voltage-clamp assay. The format is cell-based. To be noted: Oocyte. In short, it runs like this: as §1
The target of series [15] is Sodium channel protein type 1 subunit alpha (Homo sapiens) (UniProt P35498). Briefly: Inhibition of human Nav1.1 expressed in Xenopus laevis oocytes at closed state at 1 uM by two electrode voltage-clamp assay. In kind it is cell-based. To be noted: Oocyte. In short, it runs like this:
as §1
On the technique in general: Two-electrode voltage clamp holds a large cell at a set potential and records current.

Active and inactive are the calls of the source. The rule behind the calls is not given here. A value given as a limit tells only on which side of the number the result lay.

Sequence of Sodium channel protein type 4 subunit alpha (Rattus norvegicus) (P15390 whole entry): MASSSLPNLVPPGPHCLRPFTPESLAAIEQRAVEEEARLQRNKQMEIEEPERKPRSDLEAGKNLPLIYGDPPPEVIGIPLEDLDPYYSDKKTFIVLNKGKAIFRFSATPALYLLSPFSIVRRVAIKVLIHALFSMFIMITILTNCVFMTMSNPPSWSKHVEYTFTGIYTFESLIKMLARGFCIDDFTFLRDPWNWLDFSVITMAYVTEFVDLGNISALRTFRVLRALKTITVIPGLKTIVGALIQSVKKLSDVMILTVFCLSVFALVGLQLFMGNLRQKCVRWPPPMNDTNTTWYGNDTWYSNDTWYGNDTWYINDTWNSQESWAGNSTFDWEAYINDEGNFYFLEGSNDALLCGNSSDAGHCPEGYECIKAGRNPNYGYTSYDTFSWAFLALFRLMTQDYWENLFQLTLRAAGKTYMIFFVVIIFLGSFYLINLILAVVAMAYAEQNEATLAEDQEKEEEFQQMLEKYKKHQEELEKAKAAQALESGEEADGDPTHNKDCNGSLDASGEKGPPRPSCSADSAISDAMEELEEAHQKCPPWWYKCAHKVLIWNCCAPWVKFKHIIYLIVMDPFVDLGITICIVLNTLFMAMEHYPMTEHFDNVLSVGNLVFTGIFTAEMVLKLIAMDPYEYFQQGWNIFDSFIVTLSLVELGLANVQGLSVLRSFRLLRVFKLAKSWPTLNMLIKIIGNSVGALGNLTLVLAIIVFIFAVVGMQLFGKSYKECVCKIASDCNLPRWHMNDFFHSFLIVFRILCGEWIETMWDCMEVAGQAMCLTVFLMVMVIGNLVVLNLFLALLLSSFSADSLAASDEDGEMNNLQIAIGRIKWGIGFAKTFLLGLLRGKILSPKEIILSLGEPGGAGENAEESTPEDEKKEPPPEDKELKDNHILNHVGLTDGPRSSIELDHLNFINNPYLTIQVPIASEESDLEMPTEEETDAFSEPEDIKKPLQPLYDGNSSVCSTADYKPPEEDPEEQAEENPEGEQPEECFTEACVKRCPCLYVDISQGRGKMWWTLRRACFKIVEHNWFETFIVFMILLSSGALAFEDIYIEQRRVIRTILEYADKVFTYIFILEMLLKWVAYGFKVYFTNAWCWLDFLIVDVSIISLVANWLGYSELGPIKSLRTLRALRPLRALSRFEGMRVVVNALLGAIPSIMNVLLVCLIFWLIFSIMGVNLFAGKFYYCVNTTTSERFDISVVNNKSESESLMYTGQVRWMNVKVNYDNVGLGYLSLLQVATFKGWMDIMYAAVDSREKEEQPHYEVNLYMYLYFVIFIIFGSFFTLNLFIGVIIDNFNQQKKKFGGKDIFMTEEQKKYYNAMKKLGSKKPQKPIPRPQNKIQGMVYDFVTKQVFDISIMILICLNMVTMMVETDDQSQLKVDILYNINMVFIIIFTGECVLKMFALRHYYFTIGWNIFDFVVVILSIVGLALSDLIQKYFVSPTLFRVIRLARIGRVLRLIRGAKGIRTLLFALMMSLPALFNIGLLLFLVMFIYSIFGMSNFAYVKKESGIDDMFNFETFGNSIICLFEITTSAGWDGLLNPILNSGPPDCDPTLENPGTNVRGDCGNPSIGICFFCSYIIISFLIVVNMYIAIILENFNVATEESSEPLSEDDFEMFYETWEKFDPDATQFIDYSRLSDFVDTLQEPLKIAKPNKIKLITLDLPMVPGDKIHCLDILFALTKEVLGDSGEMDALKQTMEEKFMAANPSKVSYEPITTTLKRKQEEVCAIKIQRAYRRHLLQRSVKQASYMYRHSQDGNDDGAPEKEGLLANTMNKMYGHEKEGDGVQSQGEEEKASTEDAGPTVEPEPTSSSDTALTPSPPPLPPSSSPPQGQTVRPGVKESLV

For the compound `O=C(Nc1cccc(S(=O)(=O)Nc2nccs2)c1)c1cccn1Cc1ccccc1`, the IC50 in series [1] and in series [2] was over 30 µM in each case. Besides, the “inhibition (INH)” value in series [3] is on record as “Not Active”.
For the compound `CS(=O)(=O)NC(=O)c1ccc(OC[C@@H]2C[C@H]2c2ccccc2)cc1`, the IC50 in series [1] and in series [2] was over 30 µM throughout. The “inhibition (INH)” value in [3] is listed as “Not Active”.
Turning to `O=C(Nc1ccc(S(=O)(=O)Nc2nccs2)cc1)c1cc(Br)c(Br)n1-c1ccccc1`, the IC50 in series [4] is 3.4 µM; in series [5] it was 9.3 µM; in series [1], over 30 µM; in series [2], over 30 µM; in [6], over 30 µM; in series [7] it was over 30 µM. Also, in [3], the “inhibition (INH)” value is listed as “Not Active”.
`CC(=O)NS(=O)(=O)c1ccc(NC(=O)CC(C)c2ccccc2)cc1` (stereo not drawn): the IC50 was 21 µM in series [8] and over 30 µM in series [9].
With `CS(=O)(=O)NC(=O)c1cccc(OC[C@@H]2C[C@H]2c2ccccc2)c1`, the IC50 in series [1], in [2], in series [8] and in series [9] was over 30 µM in each case. Besides, the inhibition entry in [10], in series [11], in [12], in [13], in series [14] and in series [15] was “inactive” throughout. In series [3], the “inhibition (INH)” value is reported as “Not Active”.
On to `CS(=O)(=O)NC(=O)c1ccc(NC(=O)c2cc(Br)c(Br)n2-c2ccccc2)cc1`, for which the “inhibition (INH)” value in series [3] is on record as “Not Active”.
In the case of `CC(=O)NS(=O)(=O)c1ccc(NC(=O)[C@@H]2C[C@H]2c2ccccc2)cc1`, the IC50 in series [1] and in [2] was over 30 µM each time. For the same compound, the “inhibition (INH)” value in series [3] is “Not Active”.
For the compound `O=C(Nc1cccc(S(=O)(=O)Nc2nccs2)c1)c1cc(Br)c(Br)n1Cc1ccccc1`, the half-maximal inhibitory concentration (IC50) in series [1] and in series [2] was over 30 µM throughout. Also, the “inhibition (INH)” value in [3] was “Not Active”.
Consider `C[C@@H](Oc1ccc(Cl)cc1)C(=O)Nc1ccc(C(=O)NS(=O)(=O)N(C)C)cc1`, for which the “inhibition (INH)” value in series [3] is reported as “Not Active”.
Take `CC(NS(=O)(=O)c1ccc(C2=CC(c3ccc(Cl)cc3)n3nnnc3N2)cc1)C(=O)O` (stereo not drawn): the IC50 in [8] and in series [9] was over 30 µM each time.
As to `C[C@H](Oc1ccc(Cl)cc1)C(=O)Nc1ccc(C(=O)NS(C)(=O)=O)cc1`, the “inhibition (INH)” value in series [3] is “Not Active”.
For the compound `O=C(Nc1cccc(S(=O)(=O)Nc2nccs2)c1)[C@@H]1C[C@H]1c1ccccc1`, the IC50 in series [1] and in [2] was over 30 µM throughout. In addition, the “inhibition (INH)” value in [3] was “Not Active”.
Turning to `O=C(Nc1ccc(S(=O)(=O)Nc2nccs2)cc1)c1cccn1-c1ccccc1`, the IC50 in [1] and in series [2] was over 30 µM in each case. Further, in series [3], the “inhibition (INH)” value is listed as “Not Active”.
For the compound `O=C(Nc1cccc(S(=O)(=O)Nc2nccs2)c1)c1cccn1Cc1ccc(Cl)cc1`, the half-inhibitory concentration (IC50) in series [1] and in series [2] was over 30 µM throughout. In addition, in [3], the “inhibition (INH)” value is on record as “Not Active”.
For `CC1CCCC(C)N1S(=O)(=O)c1ccc(NS(=O)(=O)c2ccc3c(c2)CC(=O)N3C)cc1` (stereo not drawn), the IC50 is 28 µM in [8] and over 30 µM in series [9].
`O=C(Nc1ccc(S(=O)(=O)Nc2nccs2)cc1)c1cccn1Cc1ccc(Cl)cc1`: the half-inhibitory concentration (IC50) is 3.7 µM in series [4]; 8.4 µM in series [5]; over 30 µM in [1]; over 30 µM in series [2]; over 30 µM in series [6]; over 30 µM in [7]. In addition, the “inhibition (INH)” value in series [3] was “Not Active”.
In the case of `Cc1nn(C)cc1/C=C(\C#N)C(=O)Nc1ccc(S(=O)(=O)Nc2nccs2)cc1`, the IC50 in series [1] was over 30 µM; in series [2] it was over 30 µM; in series [8] it was 3.8 µM; in series [9], 26 µM. For the same compound, the inhibition entry in series [10], in series [11], in series [12], in [13], in series [14] and in series [15] was “inactive” each time. Also, the “inhibition (INH)” value in series [3] is recorded as “Not Active”.
As to `CC(CCc1ccc(O)cc1)NC(=O)Nc1ccc(S(=O)(=O)N2CCCC2)cc1` (stereo not drawn), the IC50 was 20 µM in [8] and over 30 µM in series [9].
Turning to `CC(=O)NS(=O)(=O)c1ccc(NC(=O)c2cc(Br)c(Br)n2Cc2ccccc2)cc1`, the “inhibition (INH)” value in [3] is recorded as “Not Active”.
Turning to `NC1=N[C@H](O)[C@H]2[C@H]3O[C@]4(O)O[C@@H]([C@@H](O)[C@@]2(N1)[C@@H]4O)[C@]3(O)CO` [TETRODOTOXIN], the IC50 in [8] was 0.001 µM; in [9] it was 0.004 µM.
As to `CN(C)S(=O)(=O)NC(=O)c1ccc(NC(=O)c2cc3ccccc3o2)cc1`, in [3], the “inhibition (INH)” value is “Not Active”.
For the compound `CN(C)CCC=C1c2ccccc2CCc2ccccc21` [AMITRIPTYLINE], the IC50 in series [4] is 1.2 µM; in [5], 2.3 µM; in series [1], 11 µM; in [2], 6.9 µM; in [6], 20 µM; in [7], 10 µM.
As to `O=C(Nc1ccc(S(=O)(=O)Nc2nccs2)cc1)c1cccn1Cc1ccccc1`, the IC50 in series [1] and in series [2] was over 30 µM throughout. The “inhibition (INH)” value in series [3] is “Not Active”.
Turning to `CN(C)S(=O)(=O)NC(=O)c1ccc(NC(=O)[C@@H]2C[C@H]2c2ccccc2)cc1`, the “inhibition (INH)” value in series [3] is “Not Active”.
Consider `CC(=O)NS(=O)(=O)c1ccc(NC(=O)c2cccn2Cc2ccccc2)cc1`, for which the IC50 in [8] is 23 µM; in series [9], over 30 µM.
Turning to `CN(C)S(=O)(=O)NC(=O)c1ccc(NC(=O)c2cccn2Cc2ccc(Cl)cc2)cc1`, the “inhibition (INH)” value in series [3] was “Not Active”.
Same read-out and setting: next, `C[C@@H](Oc1ccc(Cl)cc1)C(=O)Nc1ccc(C(=O)NS(C)(=O)=O)cc1`: “Not Active”.
`O=C(Nc1ccc(S(=O)(=O)Nc2nccs2)cc1)[C@@H]1C[C@H]1c1ccccc1`: the figures for the IC50 in [8] (cho) and in series [9] (cho) were 0.056 µM and 18 µM, respectively.
Regarding `O=C(Nc1nccs1)c1ccc(NC(=O)[C@@H]2C[C@H]2c2ccccc2)cc1`, the IC50 in series [4], in [5], in [1], in series [2], in series [6] and in series [7] was over 30 µM in each case.
For `CC(=O)NS(=O)(=O)c1ccc(NC(=O)c2cc(Br)c(Br)n2-c2ccccc2)cc1`, the IC50 was 19 µM in series [8] and over 30 µM in series [9].
Take `Cc1nc(-c2c(Cl)cccc2Cl)sc1C(=O)N[C@@H](Cc1ccccc1)C(=O)O`: the “inhibition (INH)” value in [3] is given as “Not Active”.
As to `CC1CCCCN1C(=O)c1ccc(NS(=O)(=O)c2ccc3[nH]c(=O)[nH]c3c2)cc1` (stereo not drawn), the IC50 in series [8] and in series [9] was over 30 µM throughout.
As for `CC(=O)NS(=O)(=O)c1ccc(NC(=O)c2cccn2Cc2ccc(Cl)cc2)cc1`, the “inhibition (INH)” value in [3] is on record as “Not Active”.
For `CS(=O)(=O)NC(=O)c1ccc(NC(=O)c2cccn2Cc2ccc(Cl)cc2)cc1`, the inhibition entry in [10], in series [11], in [12], in series [13], in series [14] and in series [15] was “inactive” in each case. In addition, the “inhibition (INH)” value in series [3] is “Not Active”. In addition, the IC50 in [8] and in series [9] was over 30 µM in each case.
For `CS(=O)(=O)NC(=O)c1ccc(NC(=O)[C@@H]2C[C@H]2c2ccccc2)cc1`, the inhibition entry in [10], in series [11], in series [12], in series [13], in series [14] and in series [15] was “inactive” throughout. For the same compound, the “inhibition (INH)” value in [3] is listed as “Not Active”. The IC50 in series [8] and in [9] was over 30 µM throughout.
Turning to `CS(=O)(=O)NC(=O)c1ccc(NC(=O)C2CC2c2ccc(F)c(F)c2)cc1` (racemic), the inhibition entry in series [10], in [11], in series [12], in [13], in series [14] and in [15] was “inactive” each time. In addition, in series [3], the “inhibition (INH)” value is recorded as “Not Active”. Besides, the IC50 in series [8] and in series [9] was over 30 µM each time.
Consider `CS(=O)(=O)NC(=O)c1ccc(NC(=O)c2cc(Br)c(Br)n2Cc2ccccc2)cc1`, for which the “inhibition (INH)” value in series [3] is “Not Active”.

As usually defined, the IC50 is the concentration that gives 50% inhibition. A high value points to weaker potency.

For the origin of these results see ChEMBL document CHEMBL5620393, “New aryl and acylsulfonamides as state-dependent inhibitors of Nav1.3 voltage-gated sodium channel” (Eur J Med Chem, 2023).
